# In ChEMBL document CHEMBL4396878, “Mechanisms of Specific versus Nonspecific Interactions of Aggregation-Prone Inhibitors and Attenuators” (J Med Chem, 2019):
# The source made the active and inactive calls. The calls are words filed in the database; no cut-off is given here.
# Key:
# [1] = Binding affinity to Triton-X 100 assessed as line broadening at 150 uM by 1H-NMR spectra analysis
# [2] = Binding affinity to Triton-X 100 assessed as change in chemical shift at 150 uM by 1H-NMR spectra analysis
# [3] = Binding affinity to Triton-X 100 assessed as peak intensity loss at 150 uM by 1H-NMR spectra analysis
# [4] = Binding affinity to Triton-X 100 assessed as change in chemical shift at 100 uM by 1H-NMR spectra analysis
# [5] = Binding affinity to Triton-X 100 assessed as intra-molecular cross relaxation at 500 uM by NOESY spectra analysis
# Method in brief: (§1)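 2D NOESY and ROESY of 100 μM ESI with 0.025% Triton X-100 or 500 μM ESI with 0.05% Triton X-100; 2K × 512 complex points, 12 ppm spectral width centred at 4.7 ppm, intra- and intermolecular cross-peaks mapped.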
# [6] = Binding affinity to Triton-X 100 assessed as compound-complex formation at 500 uM by NOESY spectra analysis; method in brief: as §1
# [7] = Binding affinity to Triton-X 100 assessed as inter-molecular cross relaxation at 500 uM by NOESY spectra analysis; method in brief: as §1
# [8] = Binding affinity to Triton-X 100 at 500 uM measured after 14 hrs by NOESY spectra analysis; method in brief: as §1
# [9] = Binding affinity to Triton-X 100 assessed as peak size of aggregate at 1:1 ratio of Triton-X 100 to compound by dynamic light scattering analysis
# Method in brief: (§2)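 Dynamic light scattering in NMR buffer, samples filtered through 0.22 μm and centrifuged 5 min at 13 500 rpm before measurement. Autocorrelation accumulated 150 s at a 173° scattering angle, in replicates of 3–5, with water viscosity used in analysis; intensity or volume size distributions reported.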
# [10] = Binding affinity to Triton-X 100 assessed as intra-molecular saturation transfer at 500 uM at 8.61 ppm by STD spectra analysis
# Method in brief: (§3)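 STD NMR, saturation by a train of 40 Gaussian pulses of 50 ms each; selective on-resonance irradiation at the stated ppm (TX at 7.48 ppm), off-resonance at 30 ppm, interleaved and subtracted by phase cycling. 32K points, 16 ppm width centred at 4.7 ppm, 256 scans, 16 dummy scans, 0.1 s recycle delay (~15 min); 3 Hz exponential line broadening.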
# [11] = Binding affinity to Triton-X 100 assessed as inter-molecular saturation transfer at 500 uM at 8.61 ppm by STD spectra analysis; method in brief: as §3
# [12] = Binding affinity to Triton-X 100 assessed as peak size of aggregate at 1:2 ratio of Triton-X 100 to compound by dynamic light scattering analysis; method in brief: as §2
# [13] = Binding affinity to Triton-X 100 assessed as line broadening at 150 uM by 1H-NMR analysis
# [14] = Aggregation property of the compound assessed as change in peak intensity by measuring concentration at which peak intensities deviated from the linear correlation by 1H-NMR analysis; type: physicochemical
# Method in brief: (§4)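 Line widths, chemical shifts and peak intensities tracked; CAC taken as the concentration where intensities deviate from linear dependence, or, for line width, the minimal concentration that increases peak width.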
# [15] = target: T1, Rap guanine nucleotide exchange factor 3 (Homo sapiens, UniProt O95398); test: Binding affinity to human EPAC1 cAMP binding domain (149 to 318 residues) by [15N-1H]HSQC spectroscopic analysis
# T1 sequence (O95398 whole entry): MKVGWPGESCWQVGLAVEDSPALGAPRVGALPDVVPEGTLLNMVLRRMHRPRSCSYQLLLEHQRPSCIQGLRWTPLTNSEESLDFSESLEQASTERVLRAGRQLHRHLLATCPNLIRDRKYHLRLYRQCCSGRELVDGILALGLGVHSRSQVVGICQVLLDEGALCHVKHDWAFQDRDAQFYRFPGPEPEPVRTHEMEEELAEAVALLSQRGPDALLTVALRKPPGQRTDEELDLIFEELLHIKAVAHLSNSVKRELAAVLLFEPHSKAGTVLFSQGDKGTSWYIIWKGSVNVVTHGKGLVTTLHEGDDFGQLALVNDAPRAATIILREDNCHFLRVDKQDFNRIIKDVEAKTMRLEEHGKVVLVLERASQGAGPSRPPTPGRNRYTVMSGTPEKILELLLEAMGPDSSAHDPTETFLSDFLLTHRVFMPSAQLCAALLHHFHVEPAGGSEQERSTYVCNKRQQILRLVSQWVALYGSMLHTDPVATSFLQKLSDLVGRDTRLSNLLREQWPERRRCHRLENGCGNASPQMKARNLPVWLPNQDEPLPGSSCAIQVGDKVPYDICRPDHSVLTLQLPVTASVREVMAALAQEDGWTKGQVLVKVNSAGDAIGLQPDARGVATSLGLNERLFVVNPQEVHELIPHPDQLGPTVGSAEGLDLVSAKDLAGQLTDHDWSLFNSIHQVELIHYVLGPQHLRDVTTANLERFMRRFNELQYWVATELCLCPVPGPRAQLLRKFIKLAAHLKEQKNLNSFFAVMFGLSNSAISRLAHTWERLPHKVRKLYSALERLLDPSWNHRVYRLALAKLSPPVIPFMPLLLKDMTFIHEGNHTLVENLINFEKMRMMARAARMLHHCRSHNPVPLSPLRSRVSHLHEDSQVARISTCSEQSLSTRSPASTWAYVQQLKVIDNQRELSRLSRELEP
# Albumin [16] = target: T2, Albumin (Homo sapiens, UniProt P02768); test: Binding affinity to human serum albumin assessed as inhibition of compound aggregation at 500 uM by dynamic light scattering analysis; method in brief: as §2
# T2 sequence (P02768 whole entry): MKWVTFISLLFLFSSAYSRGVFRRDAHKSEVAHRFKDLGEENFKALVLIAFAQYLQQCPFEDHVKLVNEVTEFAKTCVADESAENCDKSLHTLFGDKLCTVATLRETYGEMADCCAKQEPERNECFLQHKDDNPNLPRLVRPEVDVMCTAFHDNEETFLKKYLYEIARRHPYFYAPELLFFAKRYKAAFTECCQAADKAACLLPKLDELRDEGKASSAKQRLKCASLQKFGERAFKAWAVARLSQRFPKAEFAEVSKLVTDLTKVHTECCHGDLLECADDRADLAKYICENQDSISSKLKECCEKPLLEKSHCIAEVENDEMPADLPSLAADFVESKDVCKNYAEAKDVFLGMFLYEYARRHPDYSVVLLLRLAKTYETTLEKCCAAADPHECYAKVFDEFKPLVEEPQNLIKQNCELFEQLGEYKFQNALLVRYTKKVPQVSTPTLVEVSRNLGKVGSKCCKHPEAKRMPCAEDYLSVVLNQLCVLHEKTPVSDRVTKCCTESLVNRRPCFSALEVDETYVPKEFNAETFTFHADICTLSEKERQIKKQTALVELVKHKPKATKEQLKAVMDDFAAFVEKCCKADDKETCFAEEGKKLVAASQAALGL
# [17] = Aggregation property of the compound assessed as change in chemical shift by 1H-NMR analysis; type: physicochemical; method in brief: as §4
# Albumin [18] = target: T2, Albumin; test: Displacement of ANS from human serum albumin at <150 uM by fluorescence assay
# Method in brief: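 Fluorescence competition: 2.5 μM HSA with 5 or 100 μM ANS, ligand added over a concentration range. Excitation 360 nm; emission read at 460 and 480 nm to check for blue shift. Signal normalized between ANS alone (minimum) and HSA:ANS (maximum).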
# Albumin [19] = target: T2, Albumin; test: Displacement of dansylated arginine from human serum albumin at <150 uM by fluorescence assay
# Method in brief: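 Competition of ligand against 100 μM dansyl-arginine (Sudlow site 1, 1:1 stoichiometry) bound to 2.5 μM HSA. Excitation 370 nm, emission 460 nm. Apparent Kd fitted by Wang's method using least squares, assuming no other ligand sites on HSA, so treated as a maximum apparent value.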
# Albumin [20] = target: T2, Albumin; test: Displacement of [13C]oleic acid from human serum albumin by CH-HSQC spectra analysis
# Method in brief: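 Fatty-acid-free recombinant HSA at 250 μM in sodium phosphate buffer (20 mM NaPO4, pH 7.6, 50 mM NaCl, D2O), 37 °C for 30 min. 13C-oleic acid (100 mM stock in DMSO-d6, warmed to 50 °C for 10 min) added to 1.5 mM, then 2 h at 37 °C. CH-HSQC at 298 K; loss of site-specific cross-peaks A–H scored.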
# [21] = Aggregation property of the compound in NMR buffer assessed as aggregate size at 500 uM by dynamic light scattering analysis; type: physicochemical; method in brief: as §2
# Albumin [22] = target: T2, Albumin; test: Binding affinity to human serum albumin assessed as line broadening at 200 uM by 1D 1H NMR analysis
# [23] = target: T1, Rap guanine nucleotide exchange factor 3; test: Binding affinity to human EPAC1 cAMP binding domain (149 to 318 residues) in presence of human serum albumin by [15N-1H]HSQC spectroscopic analysis; conditions: read-out: Kd(app)
# Method in brief: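 100 μM human EPAC1 CBD (149–318) in NMR buffer (Tris pH 7.6) was titrated with inhibitor in the presence of globulin- and fatty-acid-free human serum albumin at stated stoichiometric ratios. Chemical shift differences and peak intensities normalised to ligand-free sample (I/I0, averaged over residues) were tracked. Errors came from propagated signal-to-noise.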
# [24] = Aggregation property of the compound assessed as shift in peak width by 1H-NMR analysis; type: physicochemical; method in brief: as §4
# Albumin [25] = target: T2, Albumin; test: Displacement of dansylated phenylalanine from human serum albumin at <150 uM by fluorescence assay
# Method in brief: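 Competition of ligand against 100 μM dansyl-phenylalanine (binds Sudlow sites 1 and 2) bound to 2.5 μM HSA. Excitation 370 nm, emission 480 nm. Fractional saturation modelled with two sites, free HSA assumed negligible; least-squares fit with no further ESI sites, giving maximum apparent dissociation constants.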
# [26] = Aggregation property of the compound in NMR buffer assessed as amorphous morphology at 200 uM by uranyl acetate staining-based transmission electron microscopic analysis; type: physicochemical
# [27] = Aggregation property of the compound assessed as change in saturation transfer at 100 uM irradiated at 8.61 ppm by STD NMR spectra analysis; type: physicochemical; method in brief: as §3
# [28] = Aggregation property of the compound in NMR buffer assessed as diameter of aggregate at 500 uM by dynamic light scattering analysis; type: physicochemical; method in brief: as §2
# [29] = Aggregation property of the compound in NMR buffer at 50 to 250 uM by surface plasmon resonance analysis; type: physicochemical
# Method in brief: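 SPR on a nonfunctionalized gold nanoparticle sensor; samples in NMR buffer with DMSO at 1.25%, injected at 33 μL/min alongside matched DMSO controls (with HSA where present, 25 μM), in duplicate. Surface regenerated only after HSA-containing injections.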
structure (smiles),measurement,setting,value
O=C(O)c1cc(-c2ccc(F)cc2F)ccc1O,Activity,[1],Active
same,Activity,[2],Active
O=C(OCc1ccccc1)c1ccccc1,Activity,[1],Active
same,Activity,[2],Active
same,Activity,[3],Active
C[C@@H]1CCc2c(cc(Br)c(F)c2Br)N1C=O (stereo in doubt; trans),Activity,[4],0.02 ppm
C[C@@H]1CCc2c(cc(Br)c(F)c2Br)N1C=O [listing 1 of 2 here],Activity,[5],Active
same,Activity,[6],Active
same,Activity,[7],Active
same,Activity,[8],inactive
same,Activity,[9],10 nm
same,Activity,[10],Active
same,Activity,[11],Active
same,Activity,[12],70 nm
Clc1ccc(COC(Cn2ccnc2)c2ccc(Cl)cc2Cl)c(Cl)c1 (stereo not given),Activity,[13],Active
same,Activity,[1],Active
same,Activity,[2],Active
same,Activity,[3],Active
Clc1ccccc1C(c1ccccc1)(c1ccccc1)n1ccnc1,Activity,[1],Active
same,Activity,[2],Active
same,Activity,[3],Active
O=S(=O)(O)c1cccc2cccc(Nc3ccccc3)c12,Activity,[1],Active
same,Activity,[2],Active
Nc1nnc(-c2cccc(Cl)c2Cl)c(N)n1,Activity,[1],inactive
same,Activity,[2],inactive
C[C@@H]1CCc2c(cc(Br)c(F)c2Br)N1C=O [listing 2 of 2 here],Activity,[14],150 µM
same,Kd,[15],124 to 184 µM
same,inhibition (INH),Albumin [16],Active
same,Activity,[17],Not Active
same,Activity,Albumin [18],Not Active
same,Activity,Albumin [19],Not Active
same,Activity,Albumin [20],Active
same,Activity,[21],90 to 600 nm
same,Activity,Albumin [22],Active
same,Kd,[23],0.757 to 1.98 mM
same,Activity,[24],Not Active
same,Activity,Albumin [25],Not Active
same,Activity,[26],Active
same,Activity,[27],Not Active
same,Activity,[28],250 nm
same,Activity,[29],Not Active
COC(=O)C1=C(C)NC(C)=C(C(=O)OCCN(C)Cc2ccccc2)C1c1cccc([N+](=O)[O-])c1 (stereo not given),Activity,[1],Active
same,Activity,[2],Active
same,Activity,[3],Active
C[C@@H]1CCc2c(cc(Br)c(F)c2Br)N1C=O (stereo in doubt; cis),Activity,[4],< 0.34 ppm
